Reference: publication PMC11983213 (ACS Omega, 2025)
In brackets after ≈: the same amount, converted by molar mass.

Experiments:
[1] = test system: HepG2 liver cancer cell line; test: MTT cytotoxicity assay on HepG2; assay type: cell-based; conditions: Homo sapiens, HepG2, 48 h
How it was run: (§1)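 Cells held in RPMI-1640 or DMEM with 2 mM L-glutamine, 1% penicillin/streptomycin and 10% FBS at 37 °C, 5% CO2. Seeded in triplicate at 5000 cells per well, then treated next day with test extract or compound. After 48 h exposure, MTT reagent added for 3 h and signal read at 570 nm. IC50 estimated from the viability data.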

[2] = test system: MDA-MB-231 breast cancer cell line; test: MTT cytotoxicity assay on MDA-MB-231; assay type: cell-based; conditions: Homo sapiens, MDA-MB-231, 48 h
How it was run: as §1

[3] = test system: MCF-7 breast cancer cell line; test: MTT cytotoxicity assay on MCF-7; assay type: cell-based; conditions: Homo sapiens, MCF7, 48 h
How it was run: as §1

[4] = test system: HSF normal cell line; test: MTT cytotoxicity assay on HSF; assay type: cell-based; conditions: 48 h
How it was run: as §1

[5] = test system: breast and skin cancer cells; conditions: cancer versus normal cells; cited from earlier work
[6] = test system: gastric cancer cells; conditions: via PI3K/Akt/Snail pathway; cited from earlier work
[7] = test system: breast cancer cells; conditions: cited from earlier work
[8] = test system: pancreatic cancer cells; conditions: by blocking NF-κB activation; cited from earlier work
[9] = test system: breast and bone cancers; conditions: cited from earlier work
[10] = test system: breast and colon cancer cells; conditions: cited from earlier work
[11] = test system: protein tyrosine kinases v-src and pp60src; conditions: cited from earlier work
[12] = test system: SPC-1-A, Bcap37, and HepG2 cancer cells; conditions: via the mitochondrial apoptotic pathway; cited from earlier work

SMILES | IC50 [1] [µg/mL] | IC50 [2] [µg/mL] | IC50 [3] [µg/mL] | IC50 [4] [µg/mL] | other results
COc1ccc2c(c1O)C(=O)c1ccccc1C2=O [2-methyl alizarin, 1-Hydroxy-2-methoxyanthracene-9,10-dione] | 8.88 (≈ 34.9 µM) | 83 (≈ 327 µM) | 52.1 (≈ 205 µM) | 67 (≈ 264 µM) | –
O=C1c2ccccc2C(=O)c2c(O)cc(O)cc21 [xanthopurpurin] | – | – | – | – | selective toxicity [5]: high selective toxicity toward breast and skin cancer cells at lower concentrations without inducing toxicity toward normal cells
CC(=O)Oc1ccc2c(c1OC(C)=O)C(=O)c1ccccc1C2=O [alizarin-1,2-diacetate, 1,2-Diacetoxyanthraquinone] | ≥ 50 | 127 (≈ 391 µM) | 135 (≈ 416 µM) | 142 (≈ 437 µM) | –
O=C1c2ccccc2C(=O)c2c(O)c(O)cc(O)c21 [purpurin] | 179 (≈ 700 µM) | 244 (≈ 954 µM) | 148 (≈ 577 µM) | 201 (≈ 783 µM) | –
COc1cccc2c1C(=O)c1c(O)c3c(c(O)c1C2=O)C[C@@](O)(C(=O)CO)C[C@@H]3O[C@H]1C[C@H](N)[C@H](O)[C@H](C)O1 [Doxorubicin, reference compound] | 2.48 (≈ 4.56 µM) | 7.05 (≈ 13 µM) | 2.17 (≈ 3.99 µM) | – | –
COc1ccc(-c2cc(=O)c3c(O)cc(O)cc3o2)cc1 [acacetin] | – | – | – | – | effect on invasion, migration and TGF-β1-induced EMT [6]: prevented gastric cancer cells from invasively migrating and developing TGF-β1-induced epithelial-to-mesenchymal transition; induction of cell death [7]: caused RIP1-dependent necroptotic death and prolonged ERK1/2 activation
O=C1c2ccccc2C(=O)c2c1ccc(O)c2O [alizarin] | 99.4 (≈ 414 µM) | 52.6 (≈ 219 µM) | 66.9 (≈ 279 µM) | 111 (≈ 462 µM) | effect on cell growth [8]: prevented pancreatic cancer cells from growing; effect on breast and bone cancers [9]: impaired both breast and bone cancers by inducing cell cycle arrest in the S phase and inhibiting ERK phosphorylation
CC(=O)Oc1ccc2c(c1O)C(=O)c1ccccc1C2=O [alizarin-2-acetate, 9,10-Dihydro-1-hydroxy-9,10-dioxoanthracen-2-yl Acetate] | ≥ 50 | 157 | 120 | 151 | –
O=C1c2ccccc2C(=O)c2cc(O)ccc21 [2-hydroxyanthraquinone] | – | – | – | – | induction of apoptosis [10]: resulting in apoptosis via inhibiting antiapoptotic pathways; inhibitory activity against protein tyrosine kinases [11]: exhibited inhibitory activity; effect on cell growth [12]: arrested the growth
